Laboratory results: the RNAGym collection of RNA variant scans (doi:10.1126/science.aae0568)
Fewer inactive variants are shown than the library holds.

B1: tRNA (parent)
chain: GUUCCGUUGGCGUAAUGGUAACGCGUCUCCCUCCUAAGGAGAAGACUGCGGGUUCGAGUCCCGUACGGAACG

Variants of: B1
Assay: yeast fitness relative to wild type (ratio to wild type); higher = fitter; tRNA-Arg(CCU), competitive growth, 37 C, YPD
In short: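 Gene amplicons from the start population and from each of six end populations were read by 100-nucleotide paired-end sequencing. Those end populations came from pooled Saccharomyces cerevisiae strains carrying tRNA-Arg(CCU) gene variants at the native locus, competed in YPD at 37°C for 24 hours. Fitness relative to wild type was worked out from changes in genotype frequencies. Genotypes needed ≥ 100 starting reads, and estimates < 0.5 were set to 0.5.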

Q: With U2C U47A as the variant, how does the yeast fitness read?
A: 0.982

Q: Which yeast fitness does the source give for U2G A36U C46G C62A A69C here?
A: ≤ 0.5

Q: Which yeast fitness does the source give for U2C G23A C24U A45U C60A here?
A: 0.61

Q: Which yeast fitness does the source give for U2G G63A here?
A: 0.876

Q: With U2C G25A A42U as the variant, how does the yeast fitness read?
A: 0.561

Q: With U2G A45C C49U C55U as the variant, how does the yeast fitness read?
A: ≤ 0.5

Q: Which yeast fitness does the source give for U2G G38C here?
A: 0.606

Q: Which yeast fitness does the source give for U2G C31A G56U G67A A70C here?
A: ≤ 0.5

Q: With U2G U8C C22U C24G U32C A37G A69G A70G as the variant, how does the yeast fitness read?
A: ≤ 0.5

Q: With U2G U19G A70C as the variant, how does the yeast fitness read?
A: 0.685

Q: Which yeast fitness does the source give for U2G A20G C46A here?
A: 0.618

Q: For U2G G6A G23A C29G C55A, which yeast fitness is on record?
A: 0.508

Q: For U2G G12C C49U C66U, which yeast fitness is on record?
A: ≤ 0.5

Q: For U2G C34U A36C, which yeast fitness is on record?
A: ≤ 0.5

Q: With U2C U16C C27G G68A as the variant, how does the yeast fitness read?
A: ≤ 0.5

Q: For U2G A15U, which yeast fitness is on record?
A: 0.75

Q: With U2G A15G as the variant, how does the yeast fitness read?
A: 0.812

Q: For U2C U7G U32A U59A, which yeast fitness is on record?
A: 0.501

Q: With U2C U19C U59A as the variant, how does the yeast fitness read?
A: 0.582

Q: Which yeast fitness does the source give for U2C U19A U26A C29A C46G U54A here?
A: ≤ 0.5

Q: Which yeast fitness does the source give for U2G U19G here?
A: 1.24

Q: Which yeast fitness does the source give for U2G U3C G10C A69C here?
A: ≤ 0.5

Q: Which yeast fitness does the source give for U2G A20C C27U C46A here?
A: 0.614

Q: With U2G G9C A15G as the variant, how does the yeast fitness read?
A: ≤ 0.5

Q: Which yeast fitness does the source give for U2C G25A A42U C55G here?
A: ≤ 0.5

Q: With U2G U13A C22U as the variant, how does the yeast fitness read?
A: 0.579

Q: With U2C G25C A36U G38A as the variant, how does the yeast fitness read?
A: ≤ 0.5

Q: Which yeast fitness does the source give for U2G A65C here?
A: 0.897

Q: With U2C U28A as the variant, how does the yeast fitness read?
A: 0.563

Q: Which yeast fitness does the source give for U2C U28C here?
A: 0.912

Q: With U2C U47A A70G as the variant, how does the yeast fitness read?
A: 1.15

Q: With U2C U13C C61G as the variant, how does the yeast fitness read?
A: ≤ 0.5

Q: Which yeast fitness does the source give for U2G C30G C62G here?
A: 0.591

Q: Which yeast fitness does the source give for U2G U7G U16C C34U G50A U54C A65U here?
A: ≤ 0.5

Q: Which yeast fitness does the source give for U2G C4A U16C C61G here?
A: 0.571

Q: Which yeast fitness does the source give for U2G C24G G52C C66U here?
A: 0.807

Q: Which yeast fitness does the source give for U2C U16C C22A U35A A45C here?
A: ≤ 0.5

Q: For U2G C4A G38C G50A, which yeast fitness is on record?
A: 0.713

Q: With U2G C4A C22U U28G A42U G68U as the variant, how does the yeast fitness read?
A: ≤ 0.5

Q: Which yeast fitness does the source give for U2C G50A U54A G67A here?
A: ≤ 0.5

Q: For U2G C29G G44C C49G A57U, which yeast fitness is on record?
A: ≤ 0.5

Q: With U2C U28A G52A as the variant, how does the yeast fitness read?
A: ≤ 0.5

Q: For U2G C33G C61A, which yeast fitness is on record?
A: ≤ 0.5

Q: With U2G C22U C24G A69C as the variant, how does the yeast fitness read?
A: 0.579

Q: Which yeast fitness does the source give for U2C G44C here?
A: 0.846

Q: For U2C G44A, which yeast fitness is on record?
A: 0.86

Q: Which yeast fitness does the source give for U2G G25A U53A G63A here?
A: 0.563

Q: Which yeast fitness does the source give for U2G C30G here?
A: 0.679

Q: Which yeast fitness does the source give for U2G C55G here?
A: 0.532

Q: For U2G C24A C31G A45U, which yeast fitness is on record?
A: ≤ 0.5

Q: With U2G C24U C29G C61G as the variant, how does the yeast fitness read?
A: 0.635

Q: Which yeast fitness does the source give for U2G C29G A43C here?
A: 0.548

Q: With U2G A45U C46G A69C as the variant, how does the yeast fitness read?
A: 0.537

Q: Which yeast fitness does the source give for U2G C11U A40U C49A here?
A: 0.523

Q: Which yeast fitness does the source give for U2C U35A C55A C66A here?
A: 0.521

Q: With U2G C62G as the variant, how does the yeast fitness read?
A: 0.632

Q: With U2G A45U G67C as the variant, how does the yeast fitness read?
A: ≤ 0.5

Q: For U2G C24U A69U, which yeast fitness is on record?
A: 0.681

Q: For U2G A43U, which yeast fitness is on record?
A: 0.996

Q: With U2G A43C as the variant, how does the yeast fitness read?
A: 1.07

Q: For U2G A45G, which yeast fitness is on record?
A: 0.869

Q: With U2G G12A U13A G25C U28A C33A G63C U64C as the variant, how does the yeast fitness read?
A: ≤ 0.5

Q: For U2G C34G G39C G41C G67C, which yeast fitness is on record?
A: ≤ 0.5

Q: With U2G G12A U13A G25C U28A C33A G63C U64C C66U as the variant, how does the yeast fitness read?
A: ≤ 0.5

Q: With U2G C46A C66U as the variant, how does the yeast fitness read?
A: 0.584

Q: Which yeast fitness does the source give for U2G U19A A21G C31U A65U G67C here?
A: ≤ 0.5

Q: For U2G G56A, which yeast fitness is on record?
A: 0.896

Q: Which yeast fitness does the source give for U2G G18A C29G C31G G52A here?
A: ≤ 0.5

Q: Which yeast fitness does the source give for U2C U28G A43U G56C A57U G67A here?
A: ≤ 0.5

Q: Which yeast fitness does the source give for U2G A21G A40G here?
A: ≤ 0.5

Q: Which yeast fitness does the source give for U2G C29U G44C U54A here?
A: 0.554

Q: With U2G A42C U47A A65U as the variant, how does the yeast fitness read?
A: ≤ 0.5

Q: With U2G C11U A45C U53G as the variant, how does the yeast fitness read?
A: 0.583

Q: With U2G A20C G38A as the variant, how does the yeast fitness read?
A: ≤ 0.5

Q: For U2G G44C C55G, which yeast fitness is on record?
A: ≤ 0.5

Q: Which yeast fitness does the source give for U2G C4U C33G A37U U64G here?
A: ≤ 0.5

Q: Which yeast fitness does the source give for U2C U53A here?
A: 0.7

Q: For U2C G44A A70C, which yeast fitness is on record?
A: 0.884

Q: With U2G A37C G41A C49U C60G as the variant, how does the yeast fitness read?
A: 0.51

Q: For U2G G25C U28G A42C C61U, which yeast fitness is on record?
A: ≤ 0.5

Q: For U2C U28A A43C A57C C62A, which yeast fitness is on record?
A: 0.572

Q: Which yeast fitness does the source give for U2G G51C here?
A: 0.543

Q: Which yeast fitness does the source give for U2C G23C C55G A69U here?
A: ≤ 0.5

Q: Which yeast fitness does the source give for U2G A15U C62A here?
A: 0.613
